MrgX1 antag: antagonists of human MrgX1 receptor, primary screen, HEK293 cells, Fluo-4 calcium flux. BAM8-22 antagonism; stronger effect = lower value. Mas-related G-protein coupled receptor member X1 (Homo sapiens), Q96LB2. B-score at 10 µM. hit rate 1.3% among 310,000;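 active means calcium-response B-score plate-corrected more than 3 library SD below zero, starting fluorescence within 5 deviations, no agonist response on first addition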;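 further: peak minus trough fluorescence over baseline after final BAM8-22 challenge near maximal dose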
Target sequence (Q96LB2 whole entry, looked up): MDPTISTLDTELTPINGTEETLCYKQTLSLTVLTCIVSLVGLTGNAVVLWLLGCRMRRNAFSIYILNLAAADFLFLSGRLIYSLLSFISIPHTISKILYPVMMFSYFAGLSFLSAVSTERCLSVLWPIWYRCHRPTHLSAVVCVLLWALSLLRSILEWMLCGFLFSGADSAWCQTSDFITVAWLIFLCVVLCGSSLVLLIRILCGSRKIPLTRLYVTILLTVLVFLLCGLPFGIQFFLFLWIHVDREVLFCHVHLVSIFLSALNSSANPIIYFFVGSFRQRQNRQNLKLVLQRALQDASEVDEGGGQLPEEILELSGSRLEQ
RGS4 act: RGS4 potentiators or activators, primary screen, cell-based, HEK293 M3R inducible RGS4, calcium flux; carbachol calcium flux Fluo4; stronger effect = lower value; B-score at 10 µM; hit rate 0.92% among 310,000; AID 463111, 2010;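 active means B-score of the integrated calcium signal more than 4 SD below the library mean, with starting fluorescence not abnormally high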;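 further: negative B-score means reduced calcium response which marks RGS4 activation or potentiation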
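test system = M3R-expressing HEK293 line, RGS4 induced by doxycycline | probe or stimulus = carbachol at ECmax as muscarinic agonist stimulus | timing = dye loading 30 min 37 °C, buffer rest 30 min RT | signal = calcium dye Fluo4 fluorescence | evaluation = B score from integrated fluorescence ratio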
MrgX1 agonist: agonists of human MrgX1 receptor, primary screen, HEK293 cells, Fluo-4 calcium flux. B-score at 10 µM. Mas-related G-protein coupled receptor member X1 (Homo sapiens), Q96LB2. AID 588627, 2011. hit rate 0.44% among 310,000. Fluo-4 calcium fluorescence, agonist mode; stronger effect = higher value;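 active means calcium response B-score plate-corrected fluorescence ratio at least 3 library SD, with starting fluorescence B-score inside 5 SD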
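Assay system: stable human MrgX1 HEK293 cell line. Quantity: 15,000 cells per well. Schedule: cells plated overnight, dye loaded 0.5 h 37 °C, 0.5 h room temperature. Detection: Fluo-4 NW calcium-flux fluorescence, kinetic read. Read-out basis: peak-minus-minimum fluorescence over baseline, converted to B scores. Control set: positive and negative control wells on each plate.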
RGS4 block: RGS4 inhibitors, primary screen, cell-based, HEK293 M3R inducible RGS4, calcium flux | Fluo-4 calcium flux; stronger effect = higher value; triggered by carbachol at its EC20 | B-score at 10 µM | hit rate 0.45% among 310,000 | AID 463165, 2010;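 active means B-score, a plate-corrected calcium signal, over three deviations above library mean, with baseline fluorescence within five deviations of library mean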;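 further: RGS4 expression induced by doxycycline in cells with stable M3 receptor; B-score is computed from the integrated fluorescence ratio over baseline after carbachol; higher B-score means a larger calcium signal and so more RGS4 inhibition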
Target sequence (P49798 whole entry, looked up): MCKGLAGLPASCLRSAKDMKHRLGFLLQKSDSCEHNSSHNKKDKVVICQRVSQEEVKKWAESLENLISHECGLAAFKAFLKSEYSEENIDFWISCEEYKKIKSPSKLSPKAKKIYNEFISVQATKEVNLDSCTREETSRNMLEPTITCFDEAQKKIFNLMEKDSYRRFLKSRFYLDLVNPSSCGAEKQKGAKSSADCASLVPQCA
MrgX1 allo act: positive allosteric modulators of MrgX1, primary screen, HEK293 cells, Fluo-4 calcium flux. Mas-related G-protein coupled receptor member X1 (Homo sapiens), Q96LB2. FDSS; stronger effect = higher value. B-score at 10 µM. hit rate 0.63% among 310,000. AID 588675, 2011;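 active means plate-corrected calcium response at least 3 library SD above typical, normal starting fluorescence, not activating the receptor alone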;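 further: compound read alongside a low EC10 to EC30 dose of BAM8-22 agonist; peak minus trough fluorescence over baseline measured at the second addition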
RGS4 block valid: enhanced carbachol calcium response, M3R/RGS4 cells, RGS4 inhibitor project, cell-based, validation screen, HEK293 M3R/RGS4, calcium flux. carbachol calcium Fluo-4 fluorescence; carbachol added at its EC20; 0 = buffer wells, 100 = carbachol control. shares compounds with RGS4 block. hit rate 65% among 1,700. calcium response, % at 10 µM;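 active means duplicate-averaged calcium response above the buffer-only control mean plus 5 SD of those controls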;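 further: integrated fluorescence ratio F max minus min over baseline F0; higher response in RGS4-induced cells means RGS4 inhibition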
M3R Ca ctr: carbachol calcium response in non-induced M3R cells, confirmation, counter-screen for RGS4 inhibitor project, cell-based, HEK293 M3R. shares compounds with RGS4 block. carbachol calcium Fluo-4; submaximal (EC20) carbachol stimulus; buffer wells 0%, carbachol control wells 100%. activity (percent), % at 10 µM. hit rate 20% among 1,900. AID 493000, 2010; call rule not given here;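 further: RGS4 induction absent so cells express M3R without RGS4; higher means more calcium signal and flags a non-specific hit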
RGS4 inh ctr2: second counter-screen for RGS4 inhibitors: non-induced cells without carbachol | shares compounds with RGS4 block | calcium response (agonist-mode artifact), % at 10 µM | AID 493001 | HEK293 M3R/RGS4 non-induced, Fluo-4 calcium, no carbachol; normalised: buffer wells 0%, carbachol wells 100% | hit rate 22% among 1,900;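 active means duplicate-averaged calcium rise in uninduced cells above buffer wells' mean plus 5 SD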
Numbers stand for hits; - = inactive; . = not tested or not shown. Shown are actives, neighbours in structure and some others; about 3.5% of the full set was active somewhere.

SMILES	MrgX1 antag	RGS4 act	MrgX1 agonist	RGS4 block	MrgX1 allo act	RGS4 block valid	M3R Ca ctr	RGS4 inh ctr2
CN1CCN(c2ccc(S(=O)(=O)N3CCCCC3)cc2NC(=O)COc2cccc(Cl)c2)CC1	-	-	-	-	-	.	.	.
CC(=O)N1CCCN(Cc2cn(-c3ccc(C)cc3)nc2-c2ccc(F)cc2)CC1	-	-	-	-	-	.	.	.
Oc1c(Cl)cc(Cl)cc1C=Nc1ccc(N2CCOCC2)cc1	-	-	-	5	-	-	-	93%
Cn1c(CCNC(=O)c2ccco2)nc2cc(NC(=O)c3ccco3)ccc21	-	-	-	-	-	-	-	-
O=C(O)c1ccc(Nc2nc(-c3cc4ccccc4oc3=O)cs2)cc1O	.	-	.	15.2	.	40.0%	-	12.0%
N#CCc1nc(CSc2nc3ccccc3s2)cs1	-	-	-	-	-	.	.	.
COc1cc(C=C2C(=O)c3ccccc3C2=O)cc(OC)c1	-	-	-	7.5	-	8.5%	-	-
CCC(=O)NCCc1nc2cc(NC(=O)c3ccco3)ccc2n1C	-	-	-	-	-	-	-	-
CCOC(=O)c1c(C)oc2c1cc(NS(=O)(=O)c1ccc(C(=O)O)cc1)c1ccccc12	-	-	-	-	-	.	-	-
O=C(Nc1nc(-c2cccc3ccccc23)cs1)c1cnccn1	-	-	-	5.5	-	28%	34%	-
Cc1cccn2c(=O)c(C=NCCO)c(Nc3ccc(Cl)cc3)nc12	-	-	-	7.5	-	12%	-	-
C=C1C(=O)O[C@@H]2[C@H]1[C@@H](OC(=O)/C(C)=C/C)C/C(C)=C\C(=O)/C=C(\C)[C@@H]2O	-	-	-	-	-	.	-	-
OCC1OC(n2cnc3c(NCCc4ccccc4)ncnc32)C(O)C1O (centres undefined)	-	-	-	6.4	-	29%	68%	-
CCN(CC(=O)Nc1ccc2c(c1)OCCO2)C(=O)/C=C/c1ccc(OC)c(OC)c1	-	-	-	-	-	.	.	.
CCc1nc2c(c(SC)nn2-c2ccccc2)c(N)c1C(=O)OC	-	-	-	-	-	.	.	.
CCN(CC)c1ccc(NC(=O)Cn2cc3c(n2)CCC(C)C3)c(C)c1 (centres undefined)	-	-	-	-	-	.	.	.
CC(C)N(Cc1cnn(C)c1)C(=O)C1CCC(=O)N(CCc2cccc(F)c2)C1 (centres undefined)	-	-	-	-	-	.	.	.
Cc1ccc2c(C(=O)N3CCN(c4ccccc4)CC3)cc(-c3cccnc3)nc2c1C	-	-	-	-	-	.	.	.
COc1cc(/C=C(/C(=O)c2cccs2)c2nc3ccccc3[nH]2)cc(OC)c1O	-	-	-	22	-	88%	41%	-
Cc1ccc(C(c2nnnn2C2CCCC2)N2CCN(c3nc4ccccc4s3)CC2)cc1 (centres undefined)	-	-	-	-	-	.	.	.
CCCC1(c2ccccc2)NC(=O)N(CC(=O)c2[nH]c(C)c(C(=O)OCC)c2C)C1=O (centres undefined)	-	-	-	-	-	.	.	.
O=C(CN1C(=O)S/C(=C\C=C\c2ccccc2)C1=O)N1CCCCC1	-	-	-	-	-	.	-	-
Nc1ccc(CCNc2ncnc3c2ncn3[C@@H]2O[C@H](CO)[C@@H](O)[C@H]2O)cc1	-	-	-	-	-	.	-	-
CC(C)c1ccc(NC(=S)N2CCN(C)CC2)cc1	-	-	-	-	-	.	.	.
COc1ccc(CNC(=O)C2CCC(=O)N2C(C)C)c(OC)c1 (centres undefined)	-	-	-	-	-	.	.	.
CC(=C/C(=O)O)/C=C/c1ccco1	-	-	-	5.4	-	7.0%	-	-
Cc1ccc(-n2[nH]c(C)c(C=Nc3ccc(S(=O)(=O)Nc4nccs4)cc3)c2=O)cc1C	-	-	-	-	-	.	-	-
